Experimental data pooled from the literature.
Compare with care: the assays were run in different laboratories.
Effect on: cell growth or viability

SMILES | cell line | technique | time | setting | measurement | result
C=C(F)C(=O)N1CCN(c2nc(OC[C@@H]3CCCN3C)nc3c2CCN(c2cccc4cccc(Cl)c24)C3)C[C@@H]1CC#N | NCI-H23 | ATP luminescence |  | 3D culture | IC50 | 0.0113 µM
Cc1noc2c1-c1ccccc1C(c1ccc(Cl)cc1)=N[C@H]2CC(N)=O | KG-1 | ATP luminescence | 72 h |  | IC50 | 0.52 µM
C=CC(=O)N1CCN(c2nc(=O)n(-c3c(C)ccnc3C(C)C)c3nc(-c4c(O)cccc4F)c(F)cc23)[C@@H](C)C1 | NCI-H1573 | ATP luminescence |  |  | IC50 | > 10 µM
COc1cc2nc(N3CCN(C(=O)C4COc5ccccc5O4)CC3)nc(N)c2cc1OC (stereo not drawn) | C6661 | MTT | 48 h |  | IC50 | 54.3 µM
C=CC(=O)c1cccnc1Nc1cccc(C(F)(F)F)c1 | NCI-H23 | SRB | 48 h |  | GI50 | 14.2 µM
C=CC(=O)NC1CCN(c2ncc3ncnc(Nc4ccc(Oc5ccc6c(c5)ncn6C)c(C)c4)c3n2)CC1 | SW1573 |  |  |  | EC50 | 0.079 µM
CO[C@]12C[C@@H](COC(=O)c3cncc(Br)c3)CN(C)[C@@H]1Cc1cn(C)c3cccc2c13 | C6661 | MTT | 48 h |  | IC50 | 82.6 µM
O=C(O)c1ccccc1Nc1cccc(C(F)(F)F)c1 | NCI-H23 | SRB | 48 h |  | GI50 | > 30 µM
Cc1c(C(=O)O)ccc2c3n(nc12)[C@@H]1[C@H](C3)N(CC2CC2)[C@@]2(C(=O)Nc3cc(Cl)ccc32)[C@H]1c1cccc(Cl)c1F | Rh18 | resazurin |  |  | GI50 | 0.005 µM
